What is called inhibition is the change of the read-out against control, counted positive when it falls.

SMILES strings stand for the structures. Calls of active or inactive are those of the source.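 How the source made its calls, unless noted: active means calcium signal rise above buffer-control mean plus 5 SD in both duplicates, and also a hit in the primary screen; inactive means the rest.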

Sequence of Short transient receptor potential channel 6 (Mus musculus) (Q61143 whole entry, looked up): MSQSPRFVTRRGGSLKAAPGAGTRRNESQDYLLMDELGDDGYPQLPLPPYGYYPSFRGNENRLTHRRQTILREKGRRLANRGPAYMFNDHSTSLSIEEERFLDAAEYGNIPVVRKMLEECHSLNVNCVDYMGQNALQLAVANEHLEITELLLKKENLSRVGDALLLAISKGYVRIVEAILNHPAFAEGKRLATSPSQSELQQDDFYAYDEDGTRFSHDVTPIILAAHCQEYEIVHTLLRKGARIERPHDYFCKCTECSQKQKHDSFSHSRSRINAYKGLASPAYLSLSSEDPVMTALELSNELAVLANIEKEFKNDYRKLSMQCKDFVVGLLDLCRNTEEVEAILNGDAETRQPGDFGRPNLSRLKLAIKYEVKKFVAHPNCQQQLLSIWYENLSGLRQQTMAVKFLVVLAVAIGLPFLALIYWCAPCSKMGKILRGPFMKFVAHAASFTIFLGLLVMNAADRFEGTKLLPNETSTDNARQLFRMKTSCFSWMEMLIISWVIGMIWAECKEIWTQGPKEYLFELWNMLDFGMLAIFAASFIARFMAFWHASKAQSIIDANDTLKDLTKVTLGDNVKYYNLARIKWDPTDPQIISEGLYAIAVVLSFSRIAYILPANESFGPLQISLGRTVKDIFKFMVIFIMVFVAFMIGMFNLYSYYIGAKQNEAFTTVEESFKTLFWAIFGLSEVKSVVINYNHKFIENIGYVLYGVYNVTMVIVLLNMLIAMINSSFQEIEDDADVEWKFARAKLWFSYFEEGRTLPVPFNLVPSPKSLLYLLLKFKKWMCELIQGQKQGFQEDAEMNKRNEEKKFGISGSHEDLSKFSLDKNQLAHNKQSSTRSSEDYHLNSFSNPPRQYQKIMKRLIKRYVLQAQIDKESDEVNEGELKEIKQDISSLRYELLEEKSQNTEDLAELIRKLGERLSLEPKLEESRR

One experiment concerns the target Short transient receptor potential channel 6 (Mus musculus) (UniProt Q61143). Briefly: positive modulators of mouse TRPC6 channel – HEK293 cells, membrane potential dye, duplicate, selectivity assay for TRPC4 potentiator project, confirmation (AID 434952;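 active means compound raising the membrane signal above positive-control mean plus 3 SD in both repeats, and a primary screen hit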). To be noted: HEK293 TRPC6, membrane potential dye fluorescence, at 10 µM, maximal acetylcholine added after compound; hits give high values.
Regarding `COc1ccc(CCn2c(=S)[nH]c3cc(C(=O)N4CCOCC4)ccc3c2=O)cc1OC`, the result was inactive.

`CN(C)CCCCOc1cccc(Br)c1`: the outcome was inactive.

Consider `CC1=CC(=O)C(C(C)C)=C/C1=N/OS(=O)(=O)c1ccccc1`, for which the result was inactive.

Turning to `O=C1CC(NS(=O)(=O)c2cccs2)CN1c1ccccc1` (stereo not drawn), the outcome was inactive.

Consider `OCCNCc1cc(Br)ccc1OCc1ccccc1`, for which the result was inactive.

The next experiment concerns the target Short transient receptor potential channel 4 (Mus musculus) (UniProt Q9QUQ5). The experiment can be described thus: calcium flux activators in TRPC4/5HT1a cells, counter-screen for TRPC4 activator project, cell-based, second counter screen, HEK293 TRPC4/5HT1a, Fluo-4 (AID 434977). To be noted: Fluo-4 calcium flux, at 10 µM; hits give high values. For orientation: A change in cytosolic calcium serves as a functional read-out for many receptors and channels.
Take `COC(=O)c1ccccc1NC(=O)c1cnn2cccnc12`: the result was inactive.

`Cc1cc(Cl)ccc1OC(C)C(=O)Nc1ccccc1N1CCOCC1` (stereo not drawn): the outcome was inactive.

`CC(C(=O)c1ccc(Br)cc1)[n+]1cccc(NC(=O)c2ccccc2)c1` (stereo not drawn): the outcome was inactive.

For the compound `Cn1c(SCCOc2ccccc2F)nc2ccccc2c1=O`, the outcome was inactive.

As to `O=C(CN1CCCN(S(=O)(=O)c2ccc(F)cc2)CC1)Nc1ccccc1Br`, the result was inactive.

On to `Cc1c(CCOC(=O)c2ccccc2)sc[n+]1CC(=O)c1ccc(Br)cc1`, for which the outcome was inactive.

Take `Cc1c(N2C(=O)/C(=C/c3ccccc3)SC2=S)c(=O)n(-c2ccccc2)n1C`: the result was inactive.

`CCOC(=O)Cc1csc(NC(=O)NC2(C(F)(F)F)Oc3cc(Cl)c(Cl)cc3O2)n1`: the outcome was inactive.

Consider `CCCn1nc(C(=O)NC2CCCc3ccccc32)c2ccccc2c1=O` (stereo not drawn), for which the outcome was inactive.

`CCOC(=O)c1c(C)n(-c2ccc(C)cc2)c2ccc(OCC(O)CNCC3CCCO3)cc12` (stereo not drawn): the outcome was inactive.

For the compound `O=C(NCCCN1CCN(CCCNC(=O)c2cccc(Cl)c2)CC1)c1cccc(Cl)c1`, the result was inactive.

As for `COC(=O)[C@@]12CCCCN1[C@H](c1ccc(-c3ccc(C(C)=O)cc3)cc1)[C@@H]1C(=O)N(C)C(=O)[C@@H]12`, the outcome was inactive.

As to `Cc1ccc(CNC(=O)CSc2nc(=O)n3ccccc3n2)cc1`, the result was inactive.

For the compound `CCCCCCc1cc2cc(-c3nnc(-c4ccccc4O)o3)c(=O)oc2cc1O`, the result was inactive.

For `CCCCN(C)CCNC(=O)C1CCCN(S(=O)(=O)c2cccc3nsnc23)C1` (stereo not drawn), the outcome was inactive.

Turning to `Cc1cccc(NC(=O)CNC(=O)CN2C(=O)NC3(CCCCC3C)C2=O)c1C` (stereo not drawn), the outcome was inactive.

As to `CC(C)c1ccc(OCc2ccc(C(=O)N3CCCC3)o2)cc1`, the result was inactive.

`COc1ccc(-n2cc(CNCc3cnc4ccccn34)c(-c3cccc(F)c3)n2)cc1`: the result was inactive.

Turning to `COc1ccc(CCN2C(=S)N(C)C(=O)C2CC(=O)Nc2ccc(F)cc2)cc1` (stereo not drawn), the outcome was inactive.

With `CCOC(=O)C1=NNC(C(=O)c2ccc(Cl)cc2)C1c1ccc(OC)cc1` (stereo not drawn), the result was inactive.

As to `Cc1ccc(C(C)C)c(OCCCCN2CCNCC2)c1`, the result was inactive.

For `CCOC(=O)CSc1nc2ccccc2c(=O)n1C1CCCC1`, the result was inactive.

As to `Clc1ccc(Cl)c(OCCCCN2CCNCC2)c1`, the result was inactive.

For `COc1ccc(-c2cc(C(=O)N3CC(C)CC(C)C3)c3ccccc3n2)cc1` (stereo not drawn), the outcome was inactive.

Turning to `Cn1c(N2CCC(C(N)=O)CC2)nc2c1c(=O)n(Cc1ccc(Br)cc1)c(=O)n2C`, the result was inactive.

Turning to `OC1(c2ccc(Cl)cc2)CN(c2ccccc2)C2=[N+]1CCS2` (stereo not drawn), the result was inactive.

As to `CCN(CCCNC(=O)CCCOc1cc(=O)n(C)c2ccccc12)Cc1ccccc1`, the result was inactive.

For the compound `O=C(NN/C(=N/S(=O)(=O)c1ccc(Cl)cc1)c1ccccc1)c1cccc(Cl)c1`, the outcome was inactive.

In the case of `CCn1c2ccc(F)cc2c2nnc(NN)nc21`, the outcome was inactive.

With `CCN(CC)CCOCCOc1ccc(Cl)c2ccccc12`, the outcome was inactive.

With `O=C(NCCCN1CCCC1=O)c1ccc(CNS(=O)(=O)c2ccc(F)cc2)cc1`, the result was inactive.

`Cc1noc(C)c1COC(=O)[C@@H](NC(=O)c1ccccc1Cl)C(C)C`: the result was inactive.

In the case of `C/C=C/Cn1c(SCCCc2ccccc2)nc2c1c(=O)[nH]c(=O)n2C`, the outcome was inactive.

With `O=[N+]([O-])c1ccc2c(c1)C=C1CCCCC1(N1CCCC1)O2` (stereo not drawn), the outcome was inactive.

In the case of `COc1ccc(CCn2c(=S)[nH]c3cc(C(=O)N4CCOCC4)ccc3c2=O)cc1OC`, the result was inactive.

With `CN(C)CCCCOc1cccc(Br)c1`, the outcome was inactive.

For `CC1=CC(=O)C(C(C)C)=C/C1=N/OS(=O)(=O)c1ccccc1`, the result was inactive.

Regarding `O=C1CC(NS(=O)(=O)c2cccs2)CN1c1ccccc1` (stereo not drawn), the outcome was inactive.

On to `OCCNCc1cc(Br)ccc1OCc1ccccc1`, for which the outcome was inactive.

Test system in a further experiment: not listed separately
Briefly: serotonin-gated TRPC4 signal block – cell-based, second counter screen, HEK293 TRPC4/5HT1a, Fluo-4, counter-screen for TRPC4 inhibitor project, confirmation (AID 434978;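 active means primary screen active whose calcium signal fell more than 3 SD beyond the full-serotonin control mean in both duplicate plates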;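 on outcome: serotonin given first at submaximal then at maximal dose after compound preincubation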). To be noted: Fluo-4 calcium flux, at 10 µM, serotonin added to trigger calcium flux; hits give high values. The procedure, abridged: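 Times: 110 s each for compound, submaximal and ECmax serotonin; Assay system: TRPC4/5HT1a HEK293 cells; Also added: serotonin, a submaximal addition followed by a maximal (ECmax) addition; Replicates: each compound tested on duplicate plates; Measured by: Fluo-4 calcium fluorescence.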
For the compound `COC(=O)c1ccccc1NC(=O)c1cnn2cccnc12`, the outcome was inactive.

Take `Cc1cc(Cl)ccc1OC(C)C(=O)Nc1ccccc1N1CCOCC1` (stereo not drawn): the result was inactive.

For `CC(C(=O)c1ccc(Br)cc1)[n+]1cccc(NC(=O)c2ccccc2)c1` (stereo not drawn), the result was inactive.

As for `Cn1c(SCCOc2ccccc2F)nc2ccccc2c1=O`, the result was inactive.

Take `O=C(CN1CCCN(S(=O)(=O)c2ccc(F)cc2)CC1)Nc1ccccc1Br`: the result was inactive.

In the case of `Cc1c(CCOC(=O)c2ccccc2)sc[n+]1CC(=O)c1ccc(Br)cc1`, the outcome was inactive.

As for `Cc1c(N2C(=O)/C(=C/c3ccccc3)SC2=S)c(=O)n(-c2ccccc2)n1C`, the outcome was inactive.

With `CCOC(=O)Cc1csc(NC(=O)NC2(C(F)(F)F)Oc3cc(Cl)c(Cl)cc3O2)n1`, the inhibition is 39.5% (active).

Consider `CCCn1nc(C(=O)NC2CCCc3ccccc32)c2ccccc2c1=O` (stereo not drawn), for which the outcome was inactive.

As to `CCOC(=O)c1c(C)n(-c2ccc(C)cc2)c2ccc(OCC(O)CNCC3CCCO3)cc12` (stereo not drawn), the outcome was inactive.

As to `O=C(NCCCN1CCN(CCCNC(=O)c2cccc(Cl)c2)CC1)c1cccc(Cl)c1`, the result was inactive.

Take `COC(=O)[C@@]12CCCCN1[C@H](c1ccc(-c3ccc(C(C)=O)cc3)cc1)[C@@H]1C(=O)N(C)C(=O)[C@@H]12`: the outcome was inactive.

With `Cc1ccc(CNC(=O)CSc2nc(=O)n3ccccc3n2)cc1`, the result was inactive.

Consider `CCCCCCc1cc2cc(-c3nnc(-c4ccccc4O)o3)c(=O)oc2cc1O`, for which the outcome was inactive.

With `CCCCN(C)CCNC(=O)C1CCCN(S(=O)(=O)c2cccc3nsnc23)C1` (stereo not drawn), the outcome was inactive.

Regarding `Cc1cccc(NC(=O)CNC(=O)CN2C(=O)NC3(CCCCC3C)C2=O)c1C` (stereo not drawn), the outcome was inactive.

For `CC(C)c1ccc(OCc2ccc(C(=O)N3CCCC3)o2)cc1`, the outcome was inactive.

`COc1ccc(-n2cc(CNCc3cnc4ccccn34)c(-c3cccc(F)c3)n2)cc1`: the result was inactive.

With `COc1ccc(CCN2C(=S)N(C)C(=O)C2CC(=O)Nc2ccc(F)cc2)cc1` (stereo not drawn), the result was inactive.

Regarding `CCOC(=O)C1=NNC(C(=O)c2ccc(Cl)cc2)C1c1ccc(OC)cc1` (stereo not drawn), the outcome was inactive.

For `Cc1ccc(C(C)C)c(OCCCCN2CCNCC2)c1`, the result was inactive.

On to `CCOC(=O)CSc1nc2ccccc2c(=O)n1C1CCCC1`, for which the outcome was inactive.

`Clc1ccc(Cl)c(OCCCCN2CCNCC2)c1`: the result was inactive.

With `COc1ccc(-c2cc(C(=O)N3CC(C)CC(C)C3)c3ccccc3n2)cc1` (stereo not drawn), the outcome was inactive.

Take `Cn1c(N2CCC(C(N)=O)CC2)nc2c1c(=O)n(Cc1ccc(Br)cc1)c(=O)n2C`: the outcome was inactive.

Take `OC1(c2ccc(Cl)cc2)CN(c2ccccc2)C2=[N+]1CCS2` (stereo not drawn): the outcome was inactive.

Turning to `CCN(CCCNC(=O)CCCOc1cc(=O)n(C)c2ccccc12)Cc1ccccc1`, the outcome was inactive.

`O=C(NN/C(=N/S(=O)(=O)c1ccc(Cl)cc1)c1ccccc1)c1cccc(Cl)c1`: the result was inactive.

As to `CCn1c2ccc(F)cc2c2nnc(NN)nc21`, the outcome was inactive.

Take `CCN(CC)CCOCCOc1ccc(Cl)c2ccccc12`: the result was inactive.

With `O=C(NCCCN1CCCC1=O)c1ccc(CNS(=O)(=O)c2ccc(F)cc2)cc1`, the outcome was inactive.

`Cc1noc(C)c1COC(=O)[C@@H](NC(=O)c1ccccc1Cl)C(C)C`: the result was inactive.

As for `C/C=C/Cn1c(SCCCc2ccccc2)nc2c1c(=O)[nH]c(=O)n2C`, the outcome was inactive.

As for `O=[N+]([O-])c1ccc2c(c1)C=C1CCCCC1(N1CCCC1)O2` (stereo not drawn), the outcome was inactive.

`COc1ccc(CCn2c(=S)[nH]c3cc(C(=O)N4CCOCC4)ccc3c2=O)cc1OC`: the result was inactive.

Consider `CN(C)CCCCOc1cccc(Br)c1`, for which the outcome was inactive.

Regarding `CC1=CC(=O)C(C(C)C)=C/C1=N/OS(=O)(=O)c1ccccc1`, the outcome was inactive.

Take `O=C1CC(NS(=O)(=O)c2cccs2)CN1c1ccccc1` (stereo not drawn): the outcome was inactive.

As for `OCCNCc1cc(Br)ccc1OCc1ccccc1`, the outcome was inactive.

(Values after PubChem BioAssay.)
